Experimental data taken from ChEMBL document CHEMBL1141288, “Antimalarial and antituberculous poly-O-acylated jatrophane diterpenoids from Pedilanthus tithymaloides” (J Nat Prod, 2007).
Converted amounts (≈) assume the structure as drawn. The source made the active and inactive calls. The rule behind the calls is not given here.

Key:
Plasmodium falciparum [1] = test: Antimalarial activity against Plasmodium falciparum K1 by microculture radioisotope assay; assay type: functional, organism-based
Procedure, shortened: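 The P. falciparum K1 strain is multidrug-resistant and was kept in continuous culture. In vitro activity was measured by the microculture radioisotope technique.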

Candida albicans [2] = test: Antifungal activity against Candida albicans ATCC 90028 at 50 ug/mL by tetrazolium/formazan assay; assay type: functional, organism-based
Procedure, shortened: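 Candida albicans ATCC 90028 tested with a tetrazolium/formazan assay. Compounds were run at 50 µg/mL. Amphotericin B served as the positive control and DMSO as the negative control.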

[3] = test system: Mycobacterium tuberculosis; test: Antitubercular activity against Mycobacterium tuberculosis H37Ra by alamar blue microplate assay; assay type: functional
Plasmodium falciparum [4] = test: Antimalarial activity against Plasmodium falciparum K1 at 10 ug/mL by microculture radioisotope assay; assay type: functional, organism-based
Candida albicans [5] = test: Antifungal activity against Candida albicans ATCC 90028 by tetrazolium/formazan assay; assay type: functional, organism-based

SMILES | IC50 (Plasmodium falciparum [1]) [µM] | Activity (Candida albicans [2]) | MIC [3] [µg/mL] | Activity (Plasmodium falciparum [4]) | IC50 (Candida albicans [5]) [µg/mL]
CC(=O)O[C@H]1C[C@@H](OC(=O)c2ccccc2)/C(C)=C\[C@H]2[C@@H](OC(=O)c3ccccc3)[C@@H](C)[C@H](O)[C@]2(OC(C)=O)[C@H](O)[C@@](C)(O)/C=C/C1(C)C | 5.9 | inactive | 12.5 (≈ 18.4 µM) |  | 
CC(=O)O[C@@H]1/C(C)=C/CC(C)(C)[C@@H](OC(C)=O)[C@@H](OC(C)=O)C(=O)/C(C)=C\[C@H]2[C@@H](OC(=O)c3ccccc3)[C@@H](C)[C@H](OC(C)=O)[C@]12OC(C)=O | 4 |  | 50 (≈ 71.6 µM) |  | 
CC(=O)O/C1=C(\C)[C@@H](O)[C@H]2[C@@H](OC(=O)c3ccccc3)[C@@H](C)[C@H](O)[C@]2(OC(C)=O)[C@H](OC(C)=O)/C(C)=C/CC(C)(C)[C@@H](OC(C)=O)[C@H]1OC(C)=O | 6 |  | 100 (≈ 140 µM) |  | 
C[C@H]1[C@@H](O)O[C@@H]2O[C@@]3(C)CC[C@H]4[C@H](C)CC[C@@H]1[C@@]24OO3 [ARTENIMOL] | 0.0036 |  |  |  | 
CC(=O)O[C@H]1C[C@@H](O)/C(C)=C\[C@H]2[C@@H](OC(=O)c3ccccc3)[C@@H](C)[C@H](O)[C@]2(OC(C)=O)[C@H](O)[C@@](C)(O)/C=C/C1(C)C |  | inactive | 100 (≈ 174 µM) | inactive | 
C[C@@H]1[C@H](O)[C@@H](C)/C=C/C=C/C=C/C=C/C=C/C=C/C=C/[C@H](O[C@@H]2O[C@H](C)[C@@H](O)[C@H](N)[C@@H]2O)C[C@@H]2O[C@](O)(C[C@@H](O)C[C@@H](O)[C@H](O)CC[C@@H](O)C[C@@H](O)CC(=O)O[C@H]1C)C[C@H](O)[C@H]2C(=O)O (stereo in doubt) [AMPHOTERICIN B] |  |  |  |  | 0.068 (≈ 0.0736 µM)
CC(=O)O/C1=C(\C)[C@@H](O)[C@H]2[C@@H](OC(=O)c3ccccc3)[C@@H](C)[C@H](OC(C)=O)[C@]2(OC(C)=O)[C@H](OC(C)=O)/C(C)=C/CC(C)(C)[C@@H](OC(C)=O)[C@H]1OC(C)=O | 5.8 | inactive | 50 (≈ 65.9 µM) |  | 
NNC(=O)c1ccncc1 [ISONIAZID] |  |  | 0.1 (≈ 0.729 µM) |  | 
NC[C@H]1O[C@H](O[C@H]2[C@H](O)[C@@H](O[C@H]3O[C@H](CO)[C@@H](O)[C@H](N)[C@H]3O)[C@H](N)C[C@@H]2N)[C@H](O)[C@@H](O)[C@@H]1O [KANAMYCIN] |  |  | 2.5 (≈ 5.16 µM) |  | 
